Experiment [1] relates to MDA-MB-231. The experiment is described as follows: Cell cycle arrest in estrogen receptor deficient human MDA-MB-231 cells assessed as appearance of polyploidy at 10 nM after 24 hrs using propidium iodide staining by flow cytometry relative to control. In kind it is functional. The method in brief: (§1)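 MDA-MB-231 cells in DMEM with 10% FBS and 2 mM L-glutamine, seeded at 18 × 10⁴ cells/mL. Exposed to test agent at the stated final concentration, or to 1% (v/v) ethanol vehicle, for 24, 48 or 72 h. Harvested by scraping and centrifugation, then RNase A treatment and propidium iodide DNA staining for at least 30 min at 37 °C. 10,000 cells per sample read at 488 nm by flow cytometry; mean ± SD of three experiments.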
On the technique in general: In flow cytometry, cells or beads pass a laser one at a time.

For experiment [2], the system named is MDA-MB-231. The experiment is described as follows: Cell cycle arrest in estrogen receptor deficient human MDA-MB-231 cells assessed as accumulation at S phase at 1 uM after 24 hrs using propidium iodide staining by flow cytometry relative to control. In kind it is functional. Summed up:
as §1

Structures are written as SMILES.

For the compound `COc1ccc(C2CC(=O)N2c2cc(OC)c(OC)c(OC)c2)cc1O` (configuration not stated), the values for the Activity in experiment [1] and in experiment [2] were 2.84% and 6.01%, respectively.
